# Measurements taken from ChEMBL document CHEMBL3272035, “(Vinylaryloxy)acetic acids. A new class of diuretic agents. 1. (Diacylvinylaryloxy)acetic acids” (J Med Chem, 1976).
# Experiments:
# Canis familiaris [1] = test: Diuretic activity in mongrel dog anesthetized with sodium pentobarbital assessed as urine Na+ level at 10 mg/kg, iv measured after 15 to 45 mins post dose (reference value: 4 to 82 uequiv/min); type: functional, Canis lupus familiaris
# Canis familiaris [2] = test: Diuretic activity in mongrel dog anesthetized with sodium pentobarbital assessed as urine K+ level at 10 mg/kg, iv measured after 15 to 45 mins post dose (reference value: 5 to 104 uequiv/min); type: functional, Canis lupus familiaris
# Canis familiaris [3] = test: Diuretic activity in mongrel dog anesthetized with sodium pentobarbital assessed as urine volume at 10 mg/kg, iv measured after 15 to 45 mins post dose (reference value: 1 to 4 ml/min); type: functional, Canis lupus familiaris
# Canis familiaris [4] = test: Diuretic activity in mongrel dog anesthetized with sodium pentobarbital assessed as urine Na+ level at 1 mg/kg, iv measured after 15 to 45 mins post dose (reference value: 4 to 82 uequiv/min); type: functional, Canis lupus familiaris
# Canis familiaris [5] = test: Diuretic activity in mongrel dog anesthetized with sodium pentobarbital assessed as urine K+ level at 1 mg/kg, iv measured after 15 to 45 mins post dose (reference value: 5 to 104 uequiv/min); type: functional, Canis lupus familiaris
# Canis familiaris [6] = test: Diuretic activity in mongrel dog anesthetized with sodium pentobarbital assessed as urine volume at 1 mg/kg, iv measured after 15 to 45 mins post dose (reference value: 1 to 4 ml/min); type: functional, Canis lupus familiaris
# Canis familiaris [7] = test: Diuretic activity in mongrel dog anesthetized with sodium pentobarbital assessed as urine Cl- level at 1 mg/kg, iv measured after 15 to 45 mins post dose (reference value: 2 to 64 uequiv/min); type: functional, Canis lupus familiaris
# Canis familiaris [8] = test: Diuretic activity in mongrel dog anesthetized with sodium pentobarbital assessed as urine volume at 25 mg/kg, iv measured after 15 to 45 mins post dose (reference value: 1 to 4 ml/min); type: functional, Canis lupus familiaris
# Canis familiaris [9] = test: Diuretic activity in mongrel dog anesthetized with sodium pentobarbital assessed as urine Na+ level at 25 mg/kg, iv measured after 15 to 45 mins post dose (reference value: 4 to 82 uequiv/min); type: functional, Canis lupus familiaris
# Canis familiaris [10] = test: Diuretic activity in mongrel dog anesthetized with sodium pentobarbital assessed as urine K+ level at 25 mg/kg, iv measured after 15 to 45 mins post dose (reference value: 5 to 104 uequiv/min); type: functional, Canis lupus familiaris
# Canis familiaris [11] = test: Diuretic activity in mongrel dog anesthetized with sodium pentobarbital assessed as urine Cl- level at 10 mg/kg, iv measured after 15 to 45 mins post dose (reference value: 2 to 64 uequiv/min); type: functional, Canis lupus familiaris
# Canis familiaris [12] = test: Diuretic activity in mongrel dog anesthetized with sodium pentobarbital assessed as urine Na+ level at 0.1 mg/kg, iv measured after 15 to 45 mins post dose (reference value: 4 to 82 uequiv/min); type: functional, Canis lupus familiaris
# Canis familiaris [13] = test: Diuretic activity in mongrel dog anesthetized with sodium pentobarbital assessed as urine K+ level at 0.1 mg/kg, iv measured after 15 to 45 mins post dose (reference value: 5 to 104 uequiv/min); type: functional, Canis lupus familiaris
# Canis familiaris [14] = test: Diuretic activity in mongrel dog anesthetized with sodium pentobarbital assessed as urine Cl- level at 0.1 mg/kg, iv measured after 15 to 45 mins post dose (reference value: 2 to 64 uequiv/min); type: functional, Canis lupus familiaris
# Canis familiaris [15] = test: Diuretic activity in mongrel dog anesthetized with sodium pentobarbital assessed as urine volume at 0.1 mg/kg, iv measured after 15 to 45 mins post dose (reference value: 1 to 4 ml/min); type: functional, Canis lupus familiaris
# Canis familiaris [16] = test: Diuretic activity in mongrel dog […] assessed as urine volume per 6 hrs at 1.27 mg/kg, po as gelatin capsules relative to control; type: functional, Canis lupus familiaris
# Procedure, shortened: (§1)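 Conscious trained female mongrel dogs (8–10 kg), fasted overnight after 100 ml water the day before. On test day 250 ml water orally, then 500 ml 1 h later. Bladder emptied 1 h afterwards and compound or placebo given in gelatin capsules. Voided urine from metabolism cages pooled with catheter urine at 6 h; volume and Na+, K+, Cl− measured; geometric means.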
# Canis familiaris [17] = test: Diuretic activity in mongrel dog assessed as urine K+ level per 6 hrs at 1.27 mg/kg, po as gelatin capsules relative to control
# Canis familiaris [18] = test: Diuretic activity in mongrel dog assessed as urine Na+ level per 6 hrs at 1.27 mg/kg, po as gelatin capsules relative to control
# Canis familiaris [19] = test: Diuretic activity in mongrel dog assessed as urine Cl- level per 6 hrs at 1.27 mg/kg, po as gelatin capsules relative to control
# Canis familiaris [20] = test: Diuretic activity in mongrel trained conscious dog assessed as urine volume per 6 hrs at 0.4 mg/kg, po as gelatin capsules relative to control
# Canis familiaris [21] = test: Diuretic activity in mongrel trained conscious dog assessed as urine K+ level per 6 hrs at 0.4 mg/kg, po as gelatin capsules relative to control
# Canis familiaris [22] = test: Diuretic activity in mongrel trained conscious dog assessed as urine Na+ level per 6 hrs at 0.4 mg/kg, po as gelatin capsules relative to control
# Canis familiaris [23] = test: Diuretic activity in mongrel trained conscious dog assessed as urine Cl- level per 6 hrs at 0.4 mg/kg, po as gelatin capsules relative to control
# Canis familiaris [24] = test: Diuretic activity in mongrel dog assessed as urine volume per 6 hrs at 1 mg/kg, po as gelatin capsules relative to control
# Canis familiaris [25] = test: Diuretic activity in mongrel dog assessed as urine K+ level per 6 hrs at 1 mg/kg, po as gelatin capsules relative to control
# Canis familiaris [26] = test: Diuretic activity in mongrel trained conscious dog assessed as urine Na+ level per 6 hrs at 1 mg/kg, po as gelatin capsules relative to control
# Canis familiaris [27] = test: Diuretic activity in mongrel dog […] assessed as urine Na+ level per 6 hrs at 3 mg/kg, po as gelatin capsules relative to control; type: functional, Canis lupus familiaris; procedure, shortened: as §1
# Canis familiaris [28] = test: Diuretic activity in mongrel dog […] assessed as urine K+ level per 6 hrs at 3 mg/kg, po as gelatin capsules relative to control; type: functional, Canis lupus familiaris; procedure, shortened: as §1
# Canis familiaris [29] = test: Diuretic activity in mongrel dog […] assessed as urine Cl- level per 6 hrs at 3 mg/kg, po as gelatin capsules relative to control; type: functional, Canis lupus familiaris; procedure, shortened: as §1
# Canis familiaris [30] = test: Diuretic activity in mongrel dog […] assessed as urine volume per 6 hrs at 3 mg/kg, po as gelatin capsules relative to control; type: functional, Canis lupus familiaris; procedure, shortened: as §1
# [31] = Half life of the compound in DMF-phosphate buffer at pH 7.4 at 25 degC assessed as SH binding in presence of mercaptoacetic acid; type: physicochemical; conditions: DMF-phosphate buffer with mercaptoacetic acid
# Procedure, shortened: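 Minutes for half of a standard amount of compound to react with excess mercaptoacetic acid in DMF-phosphate buffer, pH 7.4, 25°.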
# Canis familiaris [32] = test: Diuretic activity in mongrel dog assessed as urine Cl- level per 6 hrs at 1 mg/kg, po as gelatin capsules relative to control
Compound,Activity (Canis familiaris [1]),Activity (Canis familiaris [2]),Activity (Canis familiaris [3]),Activity (Canis familiaris [4]),Activity (Canis familiaris [5]),Activity (Canis familiaris [6]),Activity (Canis familiaris [7]),also measured
CC(=O)C(=Cc1ccc(OCC(=O)O)cc1)C(C)=O,336 uEq/min,106 uEq/min,4 mL/min,–,–,–,–,–
CC(=O)C(=Cc1ccc(OCC(=O)O)cc1Cl)C(C)=O,–,–,–,1318 uEq/min,232 uEq/min,11 mL/min,–,–
CC(=O)C(=Cc1ccc(OC(C)C(=O)O)c(Cl)c1Cl)C(C)=O (stereo unspecified),–,–,–,847 uEq/min,71 uEq/min,8 mL/min,–,–
CCC(=O)/C(=C/c1ccc(OCC(=O)O)c(Cl)c1Cl)C(C)=O,–,–,–,2025 uEq/min,13 uEq/min,16 mL/min,1936 uEq/min,–
CCC(=O)C(=Cc1ccc(OCC(=O)O)c(Cl)c1Cl)C(=O)CC,–,–,–,676 uEq/min,68 uEq/min,7 mL/min,–,–
CC(=O)C(=Cc1ccc(OCC(=O)O)c(C)c1C)C(C)=O,–,–,–,–,58 uEq/min,–,–,–
CC(=O)C(=Cc1ccc(OCC(=O)O)c2ccccc12)C(C)=O,–,–,–,393 uEq/min,104 uEq/min,4 mL/min,–,–
CC(=O)C(=Cc1cc(OCC(=O)O)ccc1Cl)C(C)=O,–,–,–,–,–,–,–,Activity (Canis familiaris [8]): 1 mL/min
CC(=O)C(=Cc1cc(Cl)ccc1OCC(=O)O)C(C)=O,94 uEq/min,20 uEq/min,2 mL/min,–,–,–,–,–
CC(=O)C(=Cc1cc(Cl)cc(Cl)c1OCC(=O)O)C(C)=O,–,–,–,–,–,–,–,Activity (Canis familiaris [9]): 244 uEq/min; Activity (Canis familiaris [10]): 50 uEq/min; Activity (Canis familiaris [8]): 3 mL/min
CC(=O)/C(=C\c1ccc(OCC(=O)O)c(Cl)c1Cl)C(=O)c1ccccc1,583 uEq/min,105 uEq/min,6 mL/min,–,–,–,–,–
O=C(O)COc1ccc(C=C2C(=O)c3ccccc3C2=O)c(Cl)c1Cl,118 uEq/min,44 uEq/min,2 mL/min,–,–,–,–,Activity (Canis familiaris [11]): 29 uEq/min
O=C(O)COc1ccc(C=C2C(=O)C=CC2=O)c(Cl)c1Cl,213 uEq/min,94 uEq/min,4 mL/min,–,–,–,–,–
CSC(c1ccc(OCC(=O)O)c(Cl)c1Cl)C(C(C)=O)C(C)=O (stereo unspecified),–,–,–,571 uEq/min,78 uEq/min,6 mL/min,565 uEq/min,–
CC(=O)C(C(C)=O)C(SCCO)c1ccc(OCC(=O)O)c(Cl)c1Cl (stereo unspecified),–,–,–,405 uEq/min,80 uEq/min,5 mL/min,447 uEq/min,–
CC(=O)C(C(C)=O)C(SCC(=O)O)c1ccc(OCC(=O)O)c(Cl)c1Cl (stereo unspecified),–,–,–,1569 uEq/min,178 uEq/min,4 mL/min,1628 uEq/min,Activity (Canis familiaris [12]): 1424 uEq/min; Activity (Canis familiaris [13]): 173 uEq/min; Activity (Canis familiaris [14]): 1991 uEq/min; Activity (Canis familiaris [15]): 13 mL/min; Activity (Canis familiaris [16]): 750 mL; Activity (Canis familiaris [17]): 6 milliequivalent; Activity (Canis familiaris [18]): 27 milliequivalent; Activity (Canis familiaris [19]): 34 milliequivalent; Activity (Canis familiaris [20]): 575 mL; Activity (Canis familiaris [21]): 3 milliequivalent; Activity (Canis familiaris [22]): 7 milliequivalent; Activity (Canis familiaris [23]): 8 milliequivalent
CC(=O)C(C(C)=O)C(Sc1ccccc1C(=O)O)c1ccc(OCC(=O)O)c(Cl)c1Cl (stereo unspecified),–,–,–,802 uEq/min,124 uEq/min,7 mL/min,913 uEq/min,–
CC(=O)C(Cc1ccc(OCC(=O)O)c(Cl)c1Cl)C(C)=O,198 uEq/min,35 uEq/min,3 mL/min,–,–,–,–,Activity (Canis familiaris [11]): 241 uEq/min
CC(=O)C(=Cc1ccc(OCC(=O)O)c(Cl)c1Cl)C(C)=O,–,–,–,–,104 uEq/min,19 mL/min,–,Activity (Canis familiaris [12]): 984 uEq/min; Activity (Canis familiaris [13]): 87 uEq/min; Activity (Canis familiaris [15]): 9 mL/min; Activity (Canis familiaris [24]): 492 mL; Activity (Canis familiaris [25]): 7 milliequivalent; Activity (Canis familiaris [20]): 762 mL; Activity (Canis familiaris [26]): 30 milliequivalent; Activity (Canis familiaris [21]): 6 milliequivalent
C=C(CC)C(=O)c1ccc(OCC(=O)O)c(Cl)c1Cl [ETHACRYNIC ACID],2989 uEq/min,194 uEq/min,22 mL/min,188 uEq/min,52 uEq/min,6 mL/min,244 uEq/min,Activity (Canis familiaris [11]): 3324 uEq/min; Activity (Canis familiaris [27]): 37 milliequivalent; Activity (Canis familiaris [28]): 7 milliequivalent; Activity (Canis familiaris [29]): 42 milliequivalent; Activity (Canis familiaris [30]): 571 mL; half-life [31]: < 1 min; Activity (Canis familiaris [24]): 560 mL; Activity (Canis familiaris [25]): 5 milliequivalent; Activity (Canis familiaris [32]): 26 milliequivalent; Activity (Canis familiaris [26]): 21 milliequivalent
